High-throughput results from PubChem BioAssay.
FLuc inh counter = counter-screen for luciferase assay inhibitors: firefly luciferase inhibition; P08659; AID 1006; 1.5% of 200,000 active; inhibition, % at 10 µM; ATPLite firefly luciferase biochemical luminescence, 10 min;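 active means inhibition above about 50% when tested at 10 µM, limit read from the data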
Rad51 HR inh = blocks human Rad51 in homologous recombination. Q06609. hRad51 DNA strand exchange, fluorescence dequenching. inhibition, % at 10 µM. 0.085% of 200,000 active. AID 1385;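 active means inhibition above 40% at the single screening dose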;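 further: 0% = DMSO control wells and 100% = blanks with heterologous ssDNA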
Target sequence (Q06609 whole entry, looked up): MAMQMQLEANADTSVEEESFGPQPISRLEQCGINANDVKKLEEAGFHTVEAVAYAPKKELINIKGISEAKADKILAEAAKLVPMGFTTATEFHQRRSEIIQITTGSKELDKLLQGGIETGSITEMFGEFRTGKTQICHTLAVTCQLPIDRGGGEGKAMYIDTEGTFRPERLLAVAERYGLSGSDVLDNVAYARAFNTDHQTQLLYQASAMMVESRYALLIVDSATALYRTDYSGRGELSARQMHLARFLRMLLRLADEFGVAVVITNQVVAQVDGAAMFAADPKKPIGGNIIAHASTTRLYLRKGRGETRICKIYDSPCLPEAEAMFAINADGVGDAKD
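Test system: preformed human Rad51 ssDNA filaments; also added: Donor/quencher-labelled 47-bp dsDNA substrate; doses: 10 µM final, single point; times: 37 °C 15-min filament assembly, 30-min compound preincubation, 15-min exchange; detection: FRET fluorescence dequenching, excitation 485 nm, emission 520 nm; read-out basis: Fluorescence-based percent inhibition, control- and blank-normalised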
NF-kB neuron act = compounds increasing NF-kB expression in human neuronal cells; NF-kB reporter expression; stronger effect = higher value; fold change at 12.5 µM; 1.6% of 190,000 active; in the data active means fold change above about 3.3
APP 5'UTR act = APP 5'UTR luciferase reporter activation | SH-SY5Y APP 5'UTR luciferase reporter, luminescence; zero percent = DMSO vehicle wells | 1% of 190,000 active | activation, % at 2 µM;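 active means activation above a set limit, based on mean plus 3 SD of controls, cut at about 140% in these data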
FLuc act counter = firefly luciferase counter-screen for stimulation assays. ATPlite luciferase biochemical, luminescence, 10 min; 0 = ATP-free wells, 1 = DMSO control. P08659. 200,000 tested, under 10 active. activation factor at 10 µM;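 active means luciferase activation factor, scaled between plate controls, of at least 2 with compound at 10 µM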
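Material: Luciferase/luciferin reagent mix | Doses: Test compounds dosed from 2 mM stocks in 100% DMSO | Timing: 10 min incubation after luciferase reagent addition, room temperature | Measured by: Luminescence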
STAT1 act = STAT1 signaling activation; NIH 3T3 STAT1-luciferase reporter, IFN-gamma, luminescence; 100% = IFN-gamma alone, no compound; activation (% of control), % at 5.5 µM; 2.6% of 200,000 active;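 active means activation above the screen-wide mean activation plus 3 SD, cut at about 130% in these data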;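 further: raw ratio to IFN-gamma control signal so 100% means no change and 0% no light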
STAT1 activ conf = confirmation of STAT1 signaling activators. NIH 3T3 STAT1-luciferase reporter, IFN-gamma potentiation, luminescence; 100% = IFN-gamma EC80 alone, no compound. shares compounds with STAT1 act. 97% of 1,200 active. activation (% of control), % at 5.7 µM;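 active means activation above a set limit carried over from the earlier primary STAT1 screen, cut at about 140% in these data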;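 further: simple ratio to median IFN-gamma plus DMSO wells so 0% means no light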
NFkB act = counter-screen for STAT1 activators: NF-kappaB activation. shares compounds with STAT1 act. HEK293T NF-kB luciferase reporter, TNF-alpha stimulated, luminescence; 100% = TNF-alpha with vehicle only. activation (% of control), % at 5.7 µM. 43% of 1,200 active. AID 1306;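 active means activation above the mean of solvent-only control wells plus 3 SD, set per campaign, cut at about 130% in these data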;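 further: TNF-alpha given at a submaximal dose yielding about 80% of full reporter signal; values are well signal over median control so 100% means no change and 0% no light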
STAT3 act 2 = activates human STAT3, counter-screen to STAT1 activators. shares compounds with STAT1 act. AID 1316. 46% of 1,200 active. activation (% of control), % at 5.7 µM. U3A cells STAT3-luciferase reporter, IL-6, luminescence; cells lack STAT1; 100 = IL-6 alone, no compound effect;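 active means activation above the solvent-only control well mean plus 3 SD, set per plate batch, cut at about 110% in these data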;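 further: 0% = no luminescence and 100% = median IL-6 plus DMSO wells; higher means more STAT3 reporter activation so hits are non-selective activators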
The depositor's hits bear a star; . = no result shown. Compounds with a hit are over-represented: about 3.9% of the library has one in this group of screens.

SMILES	FLuc inh counter	Rad51 HR inh	NF-kB neuron act	APP 5'UTR act	FLuc act counter	STAT1 act	STAT1 activ conf	NFkB act	STAT3 act 2
Cc1cc(C)n(C(=O)/C=C/c2cccs2)n1	.	5	.	.	.	.	.	.	.
O=[N+]([O-])c1cccc(-c2nnc(-c3ccccc3)o2)c1	9	-4	3	115	0.9	153*	161*	121	100
Cc1ccc(CN2C(=O)CCC2C(=O)NCCN2CCN(c3cccc(Cl)c3)CC2)cc1 (stereo not drawn)	.	16	.	.	.	.	.	.	.
Cc1nc(Nc2ccccc2)sc1-c1ccccc1	85*	-7	8.8*	187*	0.2	193*	242*	130	107
COc1ccc(-n2c(C)cc(C(=O)Cn3nnc4ccccc4c3=O)c2C)cc1	0	-14	1.3	18	1	155*	176*	106	99
Cn1cccc1C(=O)C(=O)Nc1cc(Cl)cc(Cl)c1	0	6	2.1	22	1	122	.	.	.
O=C(Nc1ccc(N2CCOCC2)cc1)c1cc2c(s1)CCCCC2	2	2	1	3	1	109	.	.	.
CC1=Nc2ccccc2N=C(NC(=O)c2ccccc2)C1c1ccccc1 (stereo not drawn)	-2	6	1.1	13	1	92	.	.	.
N/C(=N\OC(=O)c1ccc2c(c1)OCO2)c1cccc(Br)c1	96*	18	1.5	79	0	162*	178*	129	111*
CN(C)S(=O)(=O)Nc1cc(Cl)cc(Cl)c1	-6	4	1.2	-1	1.1	104	.	.	.
Cc1cc(C(=O)OCC(=O)NC2CCS(=O)(=O)C2)c2ccccc2n1 (stereo not drawn)	-4	9	1.1	22	1	95	.	.	.
Cc1ccc2cc3cc(C(=O)N4CCCCC4C)oc3nc2c1 (stereo not drawn)	55*	.	3.5*	197*	0.4	166*	216*	136*	105
Oc1ccc(/C=N/Nc2ccc(C(F)(F)F)cn2)cc1	6	5	4.8*	127	0.9	168*	172*	108	99
CCN=c1scc(C)n1/N=C/c1cc(Br)c(O)c(OC)c1	2	18	1.1	22	1	102	.	.	.
CN(C)c1ccc(/C=N/NC(=O)c2ccco2)cc1	84*	-3	5.6*	110	0.2	160*	174*	114	105
N#C/C(=C\c1ccco1)c1nc2ccccc2s1	68*	-25	1.1	138*	0.3	173*	218*	131	142*
CNc1nc(N2CCc3ccccc32)ncc1F	39	-3	5.1*	120	0.6	167*	194*	139*	114*
CC(=O)c1cnc2cc(-c3ccccc3)nn2c1C	25	4	2.9	16	0.8	170*	195*	131	109
CC(=O)Nc1cc(C(=O)OCC(=O)c2ccc(Cl)cc2Cl)ccc1C	32	-1	0.91	-5	0.7	94	.	.	.
Cc1nc([N+](=O)[O-])c(SCC(O)CCl)n1Cc1ccc(Cl)cc1 (stereo not drawn)	-6	-66	1.1	-24	1.1	95	.	.	.
Cc1ccc(NC(=O)/C=C/C(=O)O)c([N+](=O)[O-])c1	-4	2	1.3	13	1	100	.	.	.
Cc1cc(C(=O)CSc2nn(-c3ccccc3)c(=S)s2)c(C)n1Cc1ccco1	-2	1	0.84	-1	1	99	.	.	.
CC(=O)c1sc(NC(=O)c2ccccc2F)nc1-c1ccccc1	10	-5	3.1	141*	0.9	154*	171*	126	104
Cn1cccc1-c1nc2ccc(NC(=O)c3ccco3)cc2[nH]1	10	-3	0.77	6	0.9	113	.	.	.
Cc1ccc(-c2cc3nc4c(c(=O)n3[nH]2)CCCC4)cc1	.	-5	.	89	.	174*	232*	114	96
SMILES	FLuc inh counter	Rad51 HR inh	NF-kB neuron act	APP 5'UTR act	FLuc act counter	STAT1 act	STAT1 activ conf	NFkB act	STAT3 act 2
COc1ccc(-c2cc(C(=O)Nc3ccccc3SC)no2)cc1OC	-10	-9	1.2	12	1.1	97	.	.	.
O=C(CNC(=O)c1ccccc1F)OCc1nc2ccccc2s1	1	-4	1	13	1	118	.	.	.
Cc1cc(C(=O)Nc2ccccc2)oc1C	26	-4	3.5*	98	0.7	155*	170*	136*	110
CCN(CC)CCC(C)OC(c1ccccc1)c1ccccc1 (stereo not drawn)	-4	10	1.2	3	1	98	.	.	.
COc1ccccc1CCC(=O)Nc1nc2ccccc2[nH]1	19	0	1.4	63	0.8	105	.	.	.
COc1ccc(-c2csc(-c3ccccc3)n2)c(OC)c1	33	-24	12*	195*	0.7	153*	227*	144*	144*
COc1ccc(-c2nn(-c3ccccc3)cc2/C=C/C(=O)O)cc1[N+](=O)[O-]	.	15	.	.	.	.	.	.	.
O=C(Nc1ccccc1)C1=C[C@H](c2ccccc2)C[C@H](OCCCCO)O1	.	-14	.	.	.	.	.	.	.
Cc1c(C(=O)Nc2cccc([N+](=O)[O-])c2)csc1-c1ccccc1	19	.	3.8*	194*	0.8	165*	238*	128	139*
O=C(Nc1cccnc1)c1cc2c(ccc3ccccc32)o1	39	-4	5.3*	220*	0.6	177*	260*	144*	111*
COc1ccccc1C(=O)Nc1cc2ccccc2oc1=O	14	.	2.3	16	0.9	121	.	.	.
Nc1nc(CSc2n[nH]c(-c3ccccc3)n2)nc(Nc2ccccc2)n1	-3	-8	0.62	6	1	96	.	.	.
Cc1ccc(NC(=O)C(Nc2cccc(C)c2)c2ccccc2)cc1 (stereo not drawn)	0	1	1.1	15	1	103	.	.	.
CCN1CC(CCN2CCOCC2)C(c2ccccc2)(c2ccccc2)C1=O (stereo not drawn)	.	3	.	.	.	.	.	.	.
CCCCn1cnc2sc(-c3ccccc3)cc2c1=O	8	-9	5.9*	0	0.9	162*	218*	150*	111*
O=C(Nc1ccccc1)OC1CC2CC1C1CCCC21 (stereo not drawn)	28	3	2.9	121	0.7	162*	175*	134*	111*
CCOc1ccc2nc(C(C)O)[nH]c2c1 (stereo not drawn)	-3	-1	1.1	-7	1	104	.	.	.
